Experimental data: ChEMBL document CHEMBL1759837, “Studies on chemical modification and biology of a natural product, gambogic acid (III): determination of the essential pharmacophore for biological activity” (Eur J Med Chem, 2011)

Tests used:
HepG2 = assay: Antiproliferative activity against human HepG2 cells after 24 hrs by MTT assay; format: functional, cell-based; conditions: HepG2, 24 h
Outline: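 Tetrazolium MTT viability test; cells exposed to compound 24 h, absorbance read at 570 nm. Survival ratio = A treated / A control × 100%; IC50 is the concentration giving 50% loss of viability. Eight concentrations in two-fold dilutions, triplicate wells, mean of two separate experiments. Compounds dissolved in DMSO (0.01 mol/L stock); control wells received medium only.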

MCF7 = assay: Antiproliferative activity against human MCF7 cells after 24 hrs by MTT assay; format: functional, cell-based; conditions: MCF7, 24 h
Outline: (§1)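 Cells grown at 37 °C in humidified 5% CO2 with benzylpenicillin and streptomycin. Compounds came from 0.01 mol/L DMSO stocks and were tested at eight two-fold dilutions in triplicate, with medium-only controls, for 24 h. MTT absorbance was read at 570 nm. Survival = A_treatment/A_control × 100. IC50 is the concentration giving 50% viability inhibition, as the mean of two separate experiments.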

BGC-823 = assay: Antiproliferative activity against human BGC823 cells after 24 hrs by MTT assay; format: functional, cell-based; conditions: BGC-823, 24 h; outline: as §1
SMMC-7721 = assay: Antiproliferative activity against human SMMC7721 cells after 24 hrs by MTT assay; format: functional, cell-based; conditions: SMMC-7721, 24 h; outline: as §1
Mus musculus = assay: Toxicity in Kunming mouse xenografted with human HepG2 cells assessed as change in body weight at 20 mg/kg, iv administered 24 hrs after tumor implantation one dose per two day for total of four treatment measured after 24 hrs last postdose (reference value: 20.90 +/- 1.29 g); conditions: in vivo
[1] = system: Heps hepatoma (Mus musculus); assay: Antitumor activity against murine Heps hepatoma cells transplanted in Kunming mouse assessed as tumor growth inhibition at 20 mg/kg, iv administered 24 hrs after tumor implantation one dose per two day for total of four treatment measured after 24 hrs last postdose relative to control

Row | Compound | IC50 (HepG2) [µM] | IC50 (MCF7) [µM] | IC50 (BGC-823) [µM] | IC50 (SMMC-7721) [µM] | Activity (Mus musculus) [g] | inhibition in vivo at 20 mg/kg [1] [%]
1 | CC(C)=CCC12OC(C)(C)C3CC(C=C4C(=O)c5cccc(O)c5OC431)C2=O (configuration not stated) | 14.3 | 19.4 | 19.3 | 11.7 | – | –
2 | CC(C)=CCC[C@]1(C)C=Cc2c(O)c3c(c(CC=C(C)C)c2O1)O[C@]12C(=C[C@@H]4C[C@H]1C(C)(C)O[C@@]2(C/C=C(/C)C(=O)O)C4=O)C3=O [GAMBOGIC ACID] | – | 2.19 | 2.35 | 3.2 | 27.6 | 45.3
3 | CC(C)=CCC12OC(C)(C)C3CC(C=C4C(=O)CC(C)OC431)C2=O (configuration not stated) | 95 | 68.3 | 81.1 | 147 | – | –
4 | CC(C)=CCC12OC(C)(C)C3CC(C=C4C(=O)c5cc(O)ccc5OC431)C2=O (configuration not stated) | 12.3 | 20.6 | 32.5 | 20 | – | –
